From ChEMBL document CHEMBL4325892, “4-tert-Pentylphenoxyalkyl derivatives - Histamine H3 receptor ligands and monoamine oxidase B inhibitors” (Bioorg Med Chem Lett, 2018) come the findings set out here.

The target of series [1] is T1, Amine oxidase [flavin-containing] B (Homo sapiens, UniProt P27338).
T1 sequence (P27338 whole entry): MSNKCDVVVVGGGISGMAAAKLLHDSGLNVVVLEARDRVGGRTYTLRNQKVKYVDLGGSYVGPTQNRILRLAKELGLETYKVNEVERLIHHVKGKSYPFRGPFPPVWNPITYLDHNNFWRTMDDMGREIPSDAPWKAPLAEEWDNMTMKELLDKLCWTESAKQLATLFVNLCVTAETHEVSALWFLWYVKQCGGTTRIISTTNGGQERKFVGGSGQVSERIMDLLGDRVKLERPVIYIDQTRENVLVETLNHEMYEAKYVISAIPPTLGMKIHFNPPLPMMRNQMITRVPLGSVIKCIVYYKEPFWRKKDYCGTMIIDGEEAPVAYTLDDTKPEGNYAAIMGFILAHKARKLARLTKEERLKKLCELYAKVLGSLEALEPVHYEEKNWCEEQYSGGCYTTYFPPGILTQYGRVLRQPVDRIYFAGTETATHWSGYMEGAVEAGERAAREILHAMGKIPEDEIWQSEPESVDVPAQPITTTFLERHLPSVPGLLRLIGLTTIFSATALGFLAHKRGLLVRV
Put plainly: Inhibition of human MAO-B expressed in baculovirus infected BTI insect cells at 1 uM using p-tyramine as substrate preincubated for 30 mins followed by substrate addition and measured after 1 hr by fluorescence-based Amplex Red MAO assay relative to control.

For series [2], the target named is T1, Amine oxidase [flavin-containing] B. Put plainly: Inhibition of human MAO-B expressed in baculovirus infected BTI insect cells using p-tyramine as substrate preincubated for 30 mins followed by substrate addition and measured after 1 hr by fluorescence-based Amplex Red MAO assay.
Another series addresses T2, MAO-A (Homo sapiens, UniProt P21397).
T2 sequence (P21397 whole entry): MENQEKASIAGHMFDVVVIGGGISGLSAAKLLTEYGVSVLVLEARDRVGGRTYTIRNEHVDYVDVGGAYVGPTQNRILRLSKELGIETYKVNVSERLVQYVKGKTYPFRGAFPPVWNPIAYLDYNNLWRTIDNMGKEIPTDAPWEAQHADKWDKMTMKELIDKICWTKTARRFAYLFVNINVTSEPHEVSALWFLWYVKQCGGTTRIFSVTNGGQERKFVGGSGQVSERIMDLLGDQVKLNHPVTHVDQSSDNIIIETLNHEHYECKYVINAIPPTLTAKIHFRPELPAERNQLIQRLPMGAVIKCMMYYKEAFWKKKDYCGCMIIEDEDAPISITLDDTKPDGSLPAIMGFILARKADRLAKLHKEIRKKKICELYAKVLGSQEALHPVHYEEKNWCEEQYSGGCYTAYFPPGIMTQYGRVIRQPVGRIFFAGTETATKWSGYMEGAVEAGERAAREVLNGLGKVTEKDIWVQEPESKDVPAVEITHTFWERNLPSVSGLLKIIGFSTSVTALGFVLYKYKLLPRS
Put plainly: Inhibition of human MAO-A expressed in baculovirus infected BTI insect cells at 10 uM using p-tyramine as substrate preincubated for 30 mins followed by substrate addition and measured after 1 hr by fluorescence-based Amplex Red MAO assay relative to control. The conditions noted are these: probe p-tyramine.

In series [3] the target is T1, Amine oxidase [flavin-containing] B. Nature of the series: Reversible inhibition of human MAO-B expressed in baculovirus infected BTI insect cells at IC80 preincubated with compound and p-tyramine for 22 mins followed by p-tyramine increase to 1 mM and measured every minute for 5 hrs by fluorescence assay. A digest of the protocol: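 Reversibility test: hMAO B preincubated with inhibitor in the presence of 10 μM para-tyramine. After 22 min, para-tyramine raised to 1 mM, then fluorescence read every minute for 5 h.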

A further series concerns the target Histamine H3 receptor (Homo sapiens, UniProt Q9Y5N1). Nature of the series: Displacement of [3H]-N-alpha-methylhistamine from human H3 receptor expressed in CHO-K1 cell membranes after 60 mins by microbeta2 scintillation counting analysis. The method in brief:
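Radioligand binding with [3H]Nα-methylhistamine on membrane preparations from CHO-K1 cells stably expressing human H3 receptor; Ki reported as the mean of two independent experiments ± SEM.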
A general note: In a radioligand displacement assay an active substance lowers the binding of a labelled ligand.

Series [4] has as its target T1, Amine oxidase [flavin-containing] B. Put plainly: Non-competitive inhibition of human MAO-B expressed in baculovirus infected BTI insect cells at 0.2 to 20 nM preincubated with compound and p-tyramine for 22 mins followed by p-tyramine increase to 1 mM and measured every minute for 5 hrs by Lineweaver-Burk plot analysis. A digest of the protocol: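 Kinetic mode study: hMAO B activity measured at inhibitor 0, 0.2, 0.5 and 20 nM, each across six para-tyramine concentrations (0.05, 0.1, 0.5, 1.0, 1.5, 2.0 mM) to assign inhibition type.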

A value given as a limit tells only on which side of the number the result lay.

Histamine H3 receptor, sequence (Q9Y5N1 whole entry): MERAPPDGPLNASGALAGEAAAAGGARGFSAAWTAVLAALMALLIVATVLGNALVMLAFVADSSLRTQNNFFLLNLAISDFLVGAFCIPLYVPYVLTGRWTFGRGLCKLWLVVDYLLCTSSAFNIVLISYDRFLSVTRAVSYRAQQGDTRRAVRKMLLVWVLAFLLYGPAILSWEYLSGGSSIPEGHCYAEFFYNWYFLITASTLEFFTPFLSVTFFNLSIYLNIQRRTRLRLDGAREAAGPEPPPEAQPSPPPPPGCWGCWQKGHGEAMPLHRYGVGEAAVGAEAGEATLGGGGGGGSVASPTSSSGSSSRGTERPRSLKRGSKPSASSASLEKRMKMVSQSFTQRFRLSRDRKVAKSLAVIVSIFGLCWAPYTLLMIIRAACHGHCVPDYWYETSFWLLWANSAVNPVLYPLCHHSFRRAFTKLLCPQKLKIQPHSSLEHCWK

Consider `CCC(C)(C)c1ccc(OCCCCCCCCN2CCCCCC2)cc1`, for which the inhibition (in general, the share of the control response that was lost under treatment) at 1 µM in series [1] stood at 40%. Also, in series [2], the IC50 (commonly the concentration that gives 50% inhibition) is > 1000 nM.
Take `CCC(C)(C)c1ccc(OCCCCN2CCCC(C)C2)cc1` (configuration not stated): in series [2], it took 1230 nM to reach half-maximal inhibition (IC50). This lies in the single-digit micromolar range.
In series [1], `CCC(C)(C)c1ccc(OCCCCCCCCN2CCCCC2)cc1` yielded an inhibition at 1 µM of 22%. Also, the 50% inhibitory concentration (IC50) in series [2] was > 1000 nM.
As for `CCC(C)(C)c1ccc(OCCCCN2CCCCC2)cc1`, the inhibition at 1 h, 10 µM against MAO-A is 10%. In series [2], this compound yielded an IC50 of 379 nM.
As for `C[C@H](NCc1ccc(OCc2cccc(F)c2)cc1)C(N)=O` [SAFINAMIDE], the “inhibition (INH)” value in series [3] is given as “Active”.
As to `CCC(C)(C)c1ccc(OCCCN2CC(C)CC(C)C2)cc1` (configuration not stated), the inhibition constant Ki – broadly, the dissociation constant of the complex between target and ligand, obtained from inhibition or displacement – on Histamine H3 receptor amounted to 753 nM. Moreover, the inhibition at 1 h, 10 µM against MAO-A was determined as 7%. The compound further came in with an IC50 in series [2] of 962 nM.
In series [1], `CCC(C)(C)c1ccc(OCCCCCCCN2CCCC(C)C2)cc1` (configuration not stated) yielded an inhibition at 1 µM of 35%. Moreover, the half-inhibitory concentration (IC50) in series [2] is > 1000 nM.
`CCC(C)(C)c1ccc(OCCCN2CCCC2)cc1` came in with an inhibitory constant (Ki) on Histamine H3 receptor of 63 nM. Moreover, the inhibition at 1 h, 10 µM on MAO-A stood at 5%. The compound also registered an IC50 in series [2] of 4.5 nM. Also, the “inhibition (INH)” value in series [3] and in series [4] was “Active” throughout.
As for `CCC(C)(C)c1ccc(OCCCCCCCN2CCCCCC2)cc1`, the IC50 in series [2] amounted to 1490 nM. This counts as single-digit micromolar.
As to `CCC(C)(C)c1ccc(OCCCCCCN2CCCCC2)cc1`, the inhibition at 1 µM in series [1] came out at 21%. Also, the IC50 in series [2] is > 1000 nM.
In turn, `CCC(C)(C)c1ccc(OCCCN2CCCCC2C)cc1` (configuration not stated) gave a Ki on Histamine H3 receptor of 437 nM. Also, at MAO-A, the inhibition at 1 h, 10 µM stood at 5%. The same compound returned an IC50 in series [2] of 20 nM. In addition, the “inhibition (INH)” value in series [3] was “Active”.
In series [2], `CCC(C)(C)c1ccc(OCCCCCN2CCCCCC2)cc1` displayed an IC50 of 1130 nM.
As for `CCC(C)(C)c1ccc(OCCCCCCCN2CCC(C)CC2)cc1`, in series [1], 1 µM produced 35% inhibition. In series [2], the IC50 was > 1000 nM.
Taken in the same sequence, the figures for `CCC(C)(C)c1ccc(OCCCCCN2CCCC(C)C2)cc1` (configuration not stated) were 29% and > 1000 nM.
Taken in the same sequence, the figures for `CCC(C)(C)c1ccc(OCCCCCCN2CCC(C)CC2)cc1` were 37% and > 1000 nM.
As for `CCC(C)(C)c1ccc(OCCCCN2CCC(C)CC2)cc1`, the inhibition at 1 µM in series [1] was 47%. The IC50 in series [2] is > 1000 nM.
At Histamine H3 receptor, `CCC(C)(C)c1ccc(OCCCN2CCCCC2)cc1` registered an inhibition constant (Ki) of 37 nM. At MAO-A, this compound registered an inhibition at 1 h, 10 µM of 14%. For the same compound, the IC50 in series [2] stood at 19 nM. Moreover, the “inhibition (INH)” value in series [3] was “Active”.
Turning to `CCC(C)(C)c1ccc(OCCCN2CCC(C)CC2)cc1`, affinity at Histamine H3 receptor was put at a Ki of 147 nM. The same compound gave an IC50 in series [2] of 2070 nM.
Turning to `CCC(C)(C)c1ccc(OCCCCCN2CCC(C)CC2)cc1`, 1 µM produced 48% inhibition in series [1]. In addition, the IC50 in series [2] was > 1000 nM.
In series [1], `CCC(C)(C)c1ccc(OCCCCCCCN2CCCCC2)cc1` had an inhibition at 1 µM of 18%. Also, in series [2], the IC50 is > 1000 nM.
`CCC(C)(C)c1ccc(OCCCCCCCCN2CCC(C)CC2)cc1` came in with an inhibition at 1 µM in series [1] of 37%. Besides, in series [2], the IC50 is > 1000 nM.
For the compound `CCC(C)(C)c1ccc(OCCCN2C(C)CCCC2C)cc1` (configuration not stated), the Ki at Histamine H3 receptor was found to be 140 nM. The inhibition at 1 h, 10 µM against MAO-A is 5%. 22 nM corresponded to half-maximal inhibition in series [2] (IC50). The “inhibition (INH)” value in series [3] is listed as “Active”.
Regarding `CCC(C)(C)c1ccc(OCCCN2CCCCCC2)cc1`, on Histamine H3 receptor, the Ki amounted to 298 nM. This compound had an inhibition at 1 h, 10 µM against MAO-A of 12%. In series [2], this compound gave an IC50 of 65 nM.
In series [1], `CCC(C)(C)c1ccc(OCCCCCN2CCCCC2)cc1` returned an inhibition at 1 µM of 28%. In addition, the IC50 in series [2] was > 1000 nM.
On Histamine H3 receptor, `CCC(C)(C)c1ccc(OCCCN2CCCC(C)C2)cc1` (configuration not stated) gave a Ki of 100 nM. This compound also registered an inhibition at 1 h, 10 µM on MAO-A of 11%. The IC50 in series [2] was 428 nM.
Taken in the same sequence, the figures for `CCC(C)(C)c1ccc(OCCCN2CCCC(C)(C)C2)cc1` were > 1000 nM, 7% and 417 nM.
On to `CCC(C)(C)c1ccc(OCCCCN2CCCCCC2)cc1`, for which it took 609 nM to reach half-maximal inhibition in series [2] (IC50).
In series [1], `CCC(C)(C)c1ccc(OCCCCCCN2CCCC(C)C2)cc1` (configuration not stated) returned an inhibition at 1 µM of 46%. The IC50 in series [2] is > 1000 nM.
Regarding `CCC(C)(C)c1ccc(OCCCCCCN2CCCCCC2)cc1`, inhibition in series [2] was half-maximal at 390 nM (IC50).
With `CCC(C)(C)c1ccc(OCCCCCCCCN2CCCC(C)C2)cc1` (configuration not stated), the inhibition at 1 µM in series [1] worked out at 33%. Also, the IC50 in series [2] was > 1000 nM.
